Laboratory results as given in PMC2782447 (Apoptosis : an international journal on programmed cell …, 2008).
The star is where a group is joined. pNA = O=[N+]([O-])c1ccc(N*)cc1

Tests used:
caspase-6 = molecular target: T1, caspase-6 (Homo sapiens, UniProt P55212); experiment: Colorimetric substrate hydrolysis by caspase-6; type: biochemical; conditions: for kcat/Km: 50 mM HEPES, pH 7.25, 100 mM NaCl, 10% sucrose, 0.1% CHAPS, 405 nm, triplicate; for Relative kcat/Km (relative activity): relative to DEVD = 100%
T1 sequence (P55212 25-179 limits assumed): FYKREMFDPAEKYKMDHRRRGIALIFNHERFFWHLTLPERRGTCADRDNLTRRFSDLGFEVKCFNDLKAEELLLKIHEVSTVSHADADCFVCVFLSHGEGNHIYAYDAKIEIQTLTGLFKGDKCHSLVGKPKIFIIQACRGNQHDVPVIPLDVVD
T1 sequence (P55212 194-293 limits assumed): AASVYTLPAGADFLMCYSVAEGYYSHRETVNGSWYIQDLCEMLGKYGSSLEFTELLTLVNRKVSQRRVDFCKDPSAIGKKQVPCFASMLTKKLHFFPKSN
Outline: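 It was purified by Ni-NTA and S-100 gel filtration and self-processed into active subunits. Assays used 50 mM HEPES pH 7.25, 100 mM NaCl, 10% sucrose, 0.1% CHAPS, with pNA substrates at varied concentrations, A405, in triplicate.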

caspase-7 [1] = molecular target: T2, caspase-7 (Homo sapiens, UniProt P55210); experiment: Colorimetric substrate hydrolysis by caspase-7; type: biochemical; conditions: relative to DEVD = 100%; caspase-7, pH 7.5
T2 sequence (P55210 24-198 limits assumed): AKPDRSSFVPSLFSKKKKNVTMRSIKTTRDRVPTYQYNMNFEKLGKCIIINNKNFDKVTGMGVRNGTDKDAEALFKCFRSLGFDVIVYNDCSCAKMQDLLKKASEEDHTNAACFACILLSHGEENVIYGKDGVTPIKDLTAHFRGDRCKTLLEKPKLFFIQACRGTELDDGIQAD
T2 sequence (P55210 207-303 limits assumed): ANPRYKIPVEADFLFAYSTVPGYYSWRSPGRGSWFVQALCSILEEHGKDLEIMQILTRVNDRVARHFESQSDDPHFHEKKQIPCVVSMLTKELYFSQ

caspase-3 [2] = molecular target: T3, caspase-3 (Homo sapiens, UniProt P42574); experiment: Colorimetric substrate hydrolysis by caspase-3; type: biochemical; conditions: for Relative kcat/Km (relative activity): relative to DEVD = 100%, caspase-3, pH 7.5
T3 sequence (P42574 29-175 limits assumed): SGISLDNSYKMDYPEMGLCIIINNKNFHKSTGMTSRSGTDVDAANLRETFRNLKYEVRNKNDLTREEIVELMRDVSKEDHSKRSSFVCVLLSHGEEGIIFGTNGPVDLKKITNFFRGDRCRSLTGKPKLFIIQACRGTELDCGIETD
T3 sequence (P42574 176-277 limits assumed): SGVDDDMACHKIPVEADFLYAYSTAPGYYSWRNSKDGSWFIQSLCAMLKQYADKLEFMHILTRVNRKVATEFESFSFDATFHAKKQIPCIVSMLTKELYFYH

caspase-8 = caspase-8 (Homo sapiens, UniProt Q14790); experiment: Colorimetric substrate hydrolysis by caspase-8; type: biochemical; conditions: relative to DEVD = 100%; caspase-8, pH 7.5
caspase-3 [3] = molecular target: T3, caspase-3; experiment: Crystal structure of caspase-3/LDESD; type: binding; conditions: crystal structure caspase-3/LDESD, 1.61 Å, PDB 3EDQ
caspase-7 [4] = molecular target: T2, caspase-7; experiment: Crystal structure of caspase-7/LDESD; type: binding; conditions: crystal structure caspase-7/LDESD, 2.45 Å, PDB 3EDR

Chain of caspase-8 (Q14790 217-374 limits assumed): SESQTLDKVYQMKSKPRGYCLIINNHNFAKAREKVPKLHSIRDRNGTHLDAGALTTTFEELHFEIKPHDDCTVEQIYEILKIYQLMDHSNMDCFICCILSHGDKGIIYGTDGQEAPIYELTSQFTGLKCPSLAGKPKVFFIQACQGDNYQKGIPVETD
Chain of caspase-8 (Q14790 385-479 limits assumed): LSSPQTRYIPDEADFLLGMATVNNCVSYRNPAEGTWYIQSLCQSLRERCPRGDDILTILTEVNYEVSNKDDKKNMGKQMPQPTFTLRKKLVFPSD

| Substance | kcat/Km (caspase-6) | Relative kcat/Km (relative activity) (caspase-6; caspase-6, pH 7.25) | Relative kcat/Km (relative activity) (caspase-7 [1]) | increased hydrolysis relative to DEVD (caspase-3 [2]; caspase-3, increase over DEVD) | Relative kcat/Km (relative activity) (caspase-3 [2]) | Relative kcat/Km (relative activity) (caspase-8) | substrate preference, in words (caspase-6; caspase-6, polar P5) | activity of QDEVD compared with DEVD, in words (caspase-3 [2]; caspase-3) | kcat/Km fold higher than DEVD (caspase-6; LEHD versus DEVD, caspase-6, pH 7.25) | covalent binding mode (active site cysteine with aldehyde) (caspase-3 [3]) | covalent binding mode (active site cysteine with aldehyde) (caspase-7 [4]) |
| --- | --- | --- | --- | --- | --- | --- | --- | --- | --- | --- | --- |
| Ac-LDEVD-pNA | 0.068±0.01 min^−1μM^−1 | 118% | 56% | 50% | 146% | 20% |  |  |  |  |  |
| Ac-QDEVD-pNA | 0.086±0.01 min^−1μM^−1 | 148% | 67% |  | 85% | 18% | preference for polar P5 in QDEVD | the activity was similar for the tetrapeptide DEVD and the pentapeptide QDEVD |  |  |  |
| LEHD | 0.19 min^−1μM^−1 |  |  |  |  |  |  |  | 3 fold |  |  |
| Ac-LDESD-aldehyde |  |  |  |  |  |  |  |  |  | forms a hemithioacetal bond with the aldehyde group of the inhibitor | forms a hemithioacetal bond with the aldehyde group of the inhibitor |
